Results from ChEMBL document CHEMBL1125291, “New 8-(trifluoromethyl)-substituted quinolones. The benefits of the 8-fluoro group with reduced phototoxic risk” (1992).
≈ marks a conversion by molar mass, not a printed value. Where “and” joins values, the source holds several entries; their conditions need not be identical. Identical values can stand only once.

How the values were obtained:
Escherichia coli [1] = assay: Minimum inhibitory concentration (MIC) against gram negative bacteria Escherichia coli Vogel.; assay type: functional; details: Escherichia coli; read-out: MIC
Outline: (§1)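 MICs were determined by standard broth microtitration against 11 Gram-positive and Gram-negative organisms, in µg/mL. Values come from duplicate or triplicate experiments and are accurate to ±50%.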

Escherichia coli [2] = assay: In vivo efficacy in mouse protection test in Escherichia coli Vogel administered by subcutaneous injection.; assay type: functional; details: Escherichia coli, sc; read-out: PD50
Outline: (§2)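 Acute lethal systemic infections in female Charles River CD-1 mice. A single dose was given at challenge, orally by gavage or by subcutaneous injection. PD50 (median protective dose, mg/kg) was determined.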

Klebsiella pneumoniae = assay: Minimum inhibitory concentration (MIC) against gram negative bacteria Klebsiella pneumoniae MGH-2.; assay type: functional; details: Klebsiella pneumoniae; read-out: MIC; outline: as §1
Pseudomonas aeruginosa [3] = assay: Minimum inhibitory concentration (MIC) against gram negative bacteria Pseudomonas aeruginosa UI-18.; assay type: functional; details: Pseudomonas aeruginosa; read-out: MIC; outline: as §1
[4] = Minimum inhibitory concentration (MIC) against gram negative bacteria Prot. rettgeri M-1771; assay type: functional; details: Providencia rettgeri; outline: as §1
Escherichia coli [5] = assay: In vivo efficacy in mouse protection test in Escherichia coli Vogel dose administered orally by gavage.; assay type: functional; details: Escherichia coli, po; read-out: PD50; outline: as §2
Mus musculus [6] = organism: Mus musculus; assay: Dose required to induce phototoxic reaction in 50% of mice by probit method at different dosage forms.; assay type: functional
Mus musculus [7] = organism: Mus musculus; assay: Dose which has no effect to induce phototoxic reaction in 50% of mice by probit method.; assay type: functional
Streptococcus pyogenes [8] = assay: Minimum inhibitory concentration (MIC) against gram positive bacteria Streptococcus pyogenes C-203.; assay type: functional; details: Streptococcus pyogenes; read-out: MIC; outline: as §1
[9] = Days of the first positive reaction in […] mice; assay type: functional, Mus musculus
Outline: (§3)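 Depilated female CD-1 mice got a single oral (gavage) or subcutaneous dose, then UVA (320–400 nm) exposure for 3 h starting 1 h post-dose. This was repeated for up to 4 consecutive days. Initial doses were 30, 100 and 300 mg/kg. PTD50 was derived by probit. First day of positive reaction and no-effect dose were taken from the raw data.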

Staphylococcus aureus [10] = assay: Minimum inhibitory concentration (MIC) against gram positive bacteria Staphylococcus aureus UC-76.; assay type: functional; details: Staphylococcus aureus; read-out: MIC; outline: as §1
Mus musculus [11] = assay: Maximum tolerance dose was measured for phototoxic skin reaction by po administration in mice; assay type: functional; outline: as §3
Staphylococcus aureus [12] = assay: Minimum inhibitory concentration (MIC) against gram positive bacteria Staphylococcus aureus H-228; assay type: functional; outline: as §1
Enterobacter cloacae = assay: Minimum inhibitory concentration (MIC) against gram negative bacteria Enterobacter cloacae MA-2646.; assay type: functional
Streptococcus pneumoniae [13] = assay: In vivo efficacy (orally) against Streptococcus pneumoniae SV-1 in mouse protection test; assay type: functional; details: Streptococcus pneumoniae, po; read-out: PD50; outline: as §2
Escherichia coli [14] = assay: Minimum inhibitory concentration (MIC) against gram negative bacteria Escherichia coli H-560; assay type: functional; outline: as §1
Enterococcus faecalis = assay: Minimum inhibitory concentration (MIC) against gram positive bacteria Streptococcus faecalis MGH-2.; assay type: functional; details: Enterococcus faecalis; read-out: MIC; outline: as §1
Streptococcus pneumoniae [15] = assay: In vivo efficacy (s.c.) against Streptococcus pneumoniae SV-1 in mouse protection test; assay type: functional; details: Streptococcus pneumoniae, sc; read-out: PD50; outline: as §2
Mus musculus [16] = organism: Mus musculus; assay: Number of mice which show positive phototoxic reaction in 5 mice; assay type: functional
Streptococcus pneumoniae [17] = assay: Minimum inhibitory concentration (MIC) against gram positive bacteria Streptococcus pneumoniae SV-1.; assay type: functional; details: Streptococcus pneumoniae; read-out: MIC; outline: as §1
Streptococcus pyogenes [18] = assay: In vivo efficacy (s.c.) against Streptococcus pyogenes C-203 in mouse protection test; assay type: functional; details: Streptococcus pyogenes, sc; read-out: PD50; outline: as §2
[19] = Number of mice which show positive phototoxic reaction in 5 mice at subcutaneous dose; assay type: functional, Mus musculus; outline: as §3
Pseudomonas aeruginosa [20] = assay: In vivo efficacy (orally) against Pseudomonas aeruginosa in mouse protection test; assay type: functional; details: Pseudomonas aeruginosa, po; read-out: PD50; outline: as §2
Streptococcus pyogenes [21] = assay: In vivo efficacy (orally) against Streptococcus pyogenes C-203 in mouse protection test; assay type: functional; details: Streptococcus pyogenes, po; read-out: PD50; outline: as §2
[22] = Minimum inhibitory concentration (MIC) against gram negative bacteria Prot. rettgeri M-1771.; assay type: functional, Providencia rettgeri; details: Providencia rettgeri; read-out: MIC; outline: as §1
Escherichia coli [23] = assay: Minimum inhibitory concentration (MIC) against gram negative bacteria Escherichia coli H-560.; assay type: functional; details: Escherichia coli; read-out: MIC; outline: as §1
Mus musculus [24] = assay: Maximum tolerance dose was measured for phototoxic skin reaction by sc administration; assay type: functional; outline: as §3
[25] = Number of mice which show positive phototoxic reaction in 5 mice at peroral dose; assay type: functional, Mus musculus; outline: as §3
Pseudomonas aeruginosa [26] = assay: In vivo efficacy (s.c.) against Pseudomonas aeruginosa in mouse protection test; assay type: functional; details: Pseudomonas aeruginosa, sc; read-out: PD50; outline: as §2
Mus musculus [27] = assay: Maximum tolerance dose was measured for phototoxic skin reaction by po administration; assay type: functional
Staphylococcus aureus [28] = assay: Minimum inhibitory concentration (MIC) against gram positive bacteria Staphylococcus aureus H-228.; assay type: functional; details: Staphylococcus aureus; read-out: MIC; outline: as §1

Structure (SMILES)	MIC (Escherichia coli [1])	ED50 (Escherichia coli [2])	MIC (Klebsiella pneumoniae)	MIC (Pseudomonas aeruginosa [3])	ED50 (Escherichia coli [5])	PTD50 (Mus musculus [6])	No effect dose (Mus musculus [7])	MIC (Streptococcus pyogenes [8])	MIC (Staphylococcus aureus [10])	MIC (Enterobacter cloacae)	ED50 (Streptococcus pneumoniae [13])	MIC (Enterococcus faecalis)	ED50 (Streptococcus pneumoniae [15])	MIC (Streptococcus pneumoniae [17])	other results
O=C(O)c1cn(C2CC2)c2c(C(F)(F)F)c(N3CCNCC3)c(F)cc2c1=O	0.05 µg/mL (≈ 0.125 µM)	0.9 mg/kg	0.1 µg/mL (≈ 0.25 µM)	1.6 µg/mL (≈ 4.01 µM)	1.8 mg/kg	>100 mg/kg	100 mg/kg	0.4 µg/mL (≈ 1 µM)	0.1 µg/mL (≈ 0.25 µM)	0.05 µg/mL (≈ 0.125 µM)	75 mg/kg	0.4 µg/mL (≈ 1 µM)	26 mg/kg	0.4 µg/mL (≈ 1 µM)	MIC [4]: 0.2 µg/mL (≈ 0.501 µM); Day of first positve reaction [9]: 0; MTD (Mus musculus [11]): 100 mg/kg; MIC (Staphylococcus aureus [12]): 0.4 µg/mL (≈ 1 µM); MIC (Escherichia coli [14]): 0.05 µg/mL (≈ 0.125 µM); No. of pos rxns (Mus musculus [16]): 0
CCn1cc(C(=O)O)c(=O)c2cc(F)c(N3CCNCC3)cc21 [NORFLOXACIN]	0.025 µg/mL (≈ 0.0783 µM)	0.6 mg/kg	0.05 µg/mL (≈ 0.157 µM)	0.2 µg/mL (≈ 0.626 µM)	4 mg/kg	>300 mg/kg and 172 mg/kg	300 mg/kg and 100 mg/kg	0.8 µg/mL (≈ 2.51 µM)	0.05 µg/mL (≈ 0.157 µM)	0.1 µg/mL (≈ 0.313 µM)	> 100 mg/kg	1.6 µg/mL (≈ 5.01 µM)	150 mg/kg	1.6 µg/mL (≈ 5.01 µM)	ED50 (Streptococcus pyogenes [18]): 45 mg/kg; No. of pos rxns [19]: 5; ED50 (Pseudomonas aeruginosa [20]): 76 mg/kg; ED50 (Streptococcus pyogenes [21]): > 100 mg/kg; MIC [22]: 0.025 µg/mL (≈ 0.0783 µM); MIC (Escherichia coli [23]): 0.1 µg/mL (≈ 0.313 µM); MTD (Mus musculus [24]): 300 mg/kg; No. of pos rxns [25]: 0; ED50 (Pseudomonas aeruginosa [26]): 11 mg/kg; MTD (Mus musculus [27]): 300 mg/kg; MIC (Staphylococcus aureus [28]): 0.8 µg/mL (≈ 2.51 µM)
